Source: ChEMBL document CHEMBL1142136, “Contribution of target gene mutations and efflux to decreased susceptibility of Salmonella enterica serovar typhimurium to fluoroquinolones and other antimicrobials” (2007)
Values after ≈ are worked out from the molar mass of the structure shown.

Key:
Format in all cases: functional, Salmonella enterica subsp. enterica serovar Typhimurium
Salmonella typhimurium [1] = assay: Antimicrobial activity against Salmonella enterica serovar Typhimurium S21-3 with GyrA S83F, ParC S80I mutation
Procedure, shortened: (§1)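 MICs measured by broth microdilution on the Sensititre automated system and interpreted by CLSI broth microdilution standards. Ciprofloxacin was also tested by agar dilution, widening the range to 0.0075–128 μg/ml. Quality control strains were E. coli ATCC 25922 and 35218, E. faecalis ATCC 29212, S. aureus ATCC 29213 and P. aeruginosa ATCC 27853.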

Salmonella typhimurium [2] = assay: Antimicrobial activity against Salmonella enterica serovar Typhimurium CHS38 gyrA+ with GyrA D87G mutation; procedure, shortened: as §1
Salmonella typhimurium [3] = assay: Antimicrobial activity against Salmonella enterica serovar Typhimurium CS9 acrAB::Kan with GyrA S83F, D87N, ParC S80I mutation; procedure, shortened: as §1
Salmonella typhimurium [4] = assay: Antimicrobial activity against Salmonella enterica serovar Typhimurium S21; procedure, shortened: as §1
Salmonella typhimurium [5] = assay: Antimicrobial activity against Salmonella enterica serovar Typhimurium CS3 gyrA+ with GyrA S83F, D87N, ParC S80I mutation; procedure, shortened: as §1
Salmonella typhimurium [6] = assay: Antimicrobial activity against Salmonella enterica serovar Typhimurium S21-1 GyrA S83F mutant; procedure, shortened: as §1
Salmonella typhimurium [7] = assay: Antimicrobial activity against Salmonella enterica serovar Typhimurium CS3 acrAB::Kan with GyrA S83F, D87N, ParC S80I mutation; procedure, shortened: as §1
Salmonella typhimurium [8] = assay: Antimicrobial activity against Salmonella enterica serovar Typhimurium S21-4 gyrA+ with ParC S80I mutation; procedure, shortened: as §1
Salmonella typhimurium [9] = assay: Antimicrobial activity against Salmonella enterica serovar Typhimurium CS9 with GyrA S83F, D87N, ParC S80I mutation; procedure, shortened: as §1
Salmonella typhimurium [10] = assay: Antimicrobial activity against Salmonella enterica serovar Typhimurium CS1 tolC::Kan with GyrA S83F, D87N, ParC S80I mutation; procedure, shortened: as §1
Salmonella typhimurium [11] = assay: Antimicrobial activity against Salmonella enterica serovar Typhimurium S21-2 gyrA+ with ParC S80I mutation; procedure, shortened: as §1
Salmonella typhimurium [12] = assay: Antimicrobial activity against Salmonella enterica serovar Typhimurium CHS14 tolC::Kan with GyrA D87G mutant; procedure, shortened: as §1
Salmonella typhimurium [13] = assay: Antimicrobial activity against Salmonella enterica serovar Typhimurium CHS18 gyrA+ with GyrA S38F mutation; procedure, shortened: as §1
Salmonella typhimurium [14] = assay: Antimicrobial activity against Salmonella enterica serovar Typhimurium CS1 with GyrA S83F, D87N, ParC S80I mutation; procedure, shortened: as §1
Salmonella typhimurium [15] = assay: Antimicrobial activity against Salmonella enterica serovar Typhimurium S21-4 with GyrA S83F, ParC S80I mutation; procedure, shortened: as §1
Salmonella typhimurium [16] = assay: Antimicrobial activity against Salmonella enterica serovar Typhimurium CHS38 tolC::Kan with GyrA D87G mutation; procedure, shortened: as §1
Salmonella typhimurium [17] = assay: Antimicrobial activity against Salmonella enterica serovar Typhimurium CHS14 acrAB::Kan with GyrA D87G mutation; procedure, shortened: as §1
Salmonella typhimurium [18] = assay: Antimicrobial activity against Salmonella enterica serovar Typhimurium CHS14 gyrA+ with GyrA D87G mutation; procedure, shortened: as §1
Salmonella typhimurium [19] = assay: Antimicrobial activity against Salmonella enterica serovar Typhimurium CS9 gyrA+ with GyrA S83F, D87N, ParC S80I mutation; procedure, shortened: as §1
Salmonella typhimurium [20] = assay: Antimicrobial activity against Salmonella enterica serovar Typhimurium CHS18 with GyrA S38F mutation; procedure, shortened: as §1
Salmonella typhimurium [21] = assay: Antimicrobial activity against Salmonella enterica serovar Typhimurium S21-1 gyrA+; procedure, shortened: as §1
Salmonella typhimurium [22] = assay: Antimicrobial activity against Salmonella enterica serovar Typhimurium CS3 tolC::Kan with GyrA S83F, D87N, parC S80I mutation; procedure, shortened: as §1
Salmonella typhimurium [23] = assay: Antimicrobial activity against Salmonella enterica serovar Typhimurium S21-3 gyrA+ with ParC S80I mutation; procedure, shortened: as §1
Salmonella typhimurium [24] = assay: Antimicrobial activity against Salmonella enterica serovar Typhimurium S21 gyrA+; procedure, shortened: as §1
Salmonella typhimurium [25] = assay: Antimicrobial activity against Salmonella enterica serovar Typhimurium CHS38 acrAB::Kan with GyrA D87G mutation; procedure, shortened: as §1
Salmonella typhimurium [26] = assay: Antimicrobial activity against Salmonella enterica serovar Typhimurium CS1 gyrA+ with GyrA S83F, D87N, ParC S80I mutation; procedure, shortened: as §1
Salmonella typhimurium [27] = assay: Antimicrobial activity against Salmonella enterica serovar Typhimurium S21-2 with GyrA S83F, ParC S80I mutation; procedure, shortened: as §1
Salmonella typhimurium [28] = assay: Antimicrobial activity against Salmonella enterica serovar Typhimurium CS1 acrAB::Kan with GyrA S83F, D87N, ParC S80I mutation; procedure, shortened: as §1
Salmonella typhimurium [29] = assay: Antimicrobial activity against Salmonella enterica serovar Typhimurium CS9 tolC::Kan with GyrA S83F, D87N, ParC S80I mutation; procedure, shortened: as §1
Salmonella typhimurium [30] = assay: Antimicrobial activity against Salmonella enterica serovar Typhimurium CHS38 with GyrA D87G mutation; procedure, shortened: as §1
Salmonella typhimurium [31] = assay: Antimicrobial activity against Salmonella enterica serovar Typhimurium CHS18 acrAB::Kan with GyrA S38F mutation; procedure, shortened: as §1
Salmonella typhimurium [32] = assay: Antimicrobial activity against Salmonella enterica serovar Typhimurium CHS14 with GyrA D87G mutation; procedure, shortened: as §1
Salmonella typhimurium [33] = assay: Antimicrobial activity against Salmonella enterica serovar Typhimurium CS3 with GyrA S83F, D87N, ParC S80I mutation; procedure, shortened: as §1
Salmonella typhimurium [34] = assay: Antimicrobial activity against Salmonella enterica serovar Typhimurium S21 acrAB::Kan
Procedure, shortened: (§2)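 MICs by automated broth microdilution panels, interpreted to CLSI broth microdilution standards. Ciprofloxacin additionally tested by agar dilution across 0.0075 to 128 μg/ml. Quality control strains: E. coli ATCC 25922 and 35218, Enterococcus faecalis ATCC 29212, S. aureus ATCC 29213, P. aeruginosa ATCC 27853. Test strains are kanamycin-marked deletion mutants of ground-beef isolate S21.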

Salmonella typhimurium [35] = assay: Antimicrobial activity against Salmonella enterica serovar Typhimurium CHS18 tolC::Kan with GyrA S38F mutation; procedure, shortened: as §1
Salmonella typhimurium [36] = assay: Antimicrobial activity against Salmonella enterica serovar Typhimurium S21 tolC::Kan; procedure, shortened: as §2
Salmonella typhimurium [37] = assay: Antimicrobial activity against Salmonella enterica serovar Typhimurium S21-4 tolC::Kan with GyrA S83F, ParC S80I mutation; procedure, shortened: as §1

SMILES	MIC (Salmonella typhimurium [2]) [µg/mL]	MIC (Salmonella typhimurium [3]) [µg/mL]	MIC (Salmonella typhimurium [4]) [µg/mL]	MIC (Salmonella typhimurium [5]) [µg/mL]	MIC (Salmonella typhimurium [7]) [µg/mL]	MIC (Salmonella typhimurium [9]) [µg/mL]	MIC (Salmonella typhimurium [10]) [µg/mL]	MIC (Salmonella typhimurium [12]) [µg/mL]	MIC (Salmonella typhimurium [13]) [µg/mL]	MIC (Salmonella typhimurium [14]) [µg/mL]	MIC (Salmonella typhimurium [16]) [µg/mL]	MIC (Salmonella typhimurium [17]) [µg/mL]	MIC (Salmonella typhimurium [18]) [µg/mL]	MIC (Salmonella typhimurium [19]) [µg/mL]	MIC (Salmonella typhimurium [20]) [µg/mL]	MIC (Salmonella typhimurium [21]) [µg/mL]	MIC (Salmonella typhimurium [22]) [µg/mL]	MIC (Salmonella typhimurium [24]) [µg/mL]	MIC (Salmonella typhimurium [25]) [µg/mL]	MIC (Salmonella typhimurium [26]) [µg/mL]	also measured
CO/N=C(\C(=O)N[C@@H]1C(=O)N2C(C(=O)O)=C(CSC(=O)c3ccco3)CS[C@H]12)c1csc(N)n1 [CEFTIOFUR]	0.5 (≈ 0.955 µM)	0.5 (≈ 0.955 µM)	0.5 (≈ 0.955 µM)	1 (≈ 1.91 µM)	0.5 (≈ 0.955 µM)	1 (≈ 1.91 µM)	0.5 (≈ 0.955 µM)	< 0.12	1 (≈ 1.91 µM)	1 (≈ 1.91 µM)	0.12 (≈ 0.229 µM)	< 0.12	1 (≈ 1.91 µM)	1 (≈ 1.91 µM)	1 (≈ 1.91 µM)	0.5 (≈ 0.955 µM)	0.5 (≈ 0.955 µM)	0.5 (≈ 0.955 µM)	0.12 (≈ 0.229 µM)	1 (≈ 1.91 µM)	MIC (Salmonella typhimurium [1]): 4 µg/mL (≈ 7.64 µM); MIC (Salmonella typhimurium [6]): 0.5 µg/mL (≈ 0.955 µM); MIC (Salmonella typhimurium [8]): 4 µg/mL (≈ 7.64 µM); MIC (Salmonella typhimurium [11]): 4 µg/mL (≈ 7.64 µM); MIC (Salmonella typhimurium [15]): 4 µg/mL (≈ 7.64 µM); MIC (Salmonella typhimurium [23]): 4 µg/mL (≈ 7.64 µM); MIC (Salmonella typhimurium [27]): 4 µg/mL (≈ 7.64 µM); MIC (Salmonella typhimurium [28]): 0.5 µg/mL (≈ 0.955 µM); MIC (Salmonella typhimurium [29]): 0.5 µg/mL (≈ 0.955 µM); MIC (Salmonella typhimurium [30]): 0.5 µg/mL (≈ 0.955 µM); MIC (Salmonella typhimurium [31]): 0.12 µg/mL (≈ 0.229 µM); MIC (Salmonella typhimurium [32]): 1 µg/mL (≈ 1.91 µM); MIC (Salmonella typhimurium [33]): 1 µg/mL (≈ 1.91 µM); MIC (Salmonella typhimurium [34]): < 0.12 µg/mL; MIC (Salmonella typhimurium [35]): 0.12 µg/mL (≈ 0.229 µM); MIC (Salmonella typhimurium [36]): < 0.12 µg/mL
CC1(C)S[C@@H]2[C@H](NC(=O)[C@H](N)c3ccccc3)C(=O)N2[C@H]1C(=O)O [AMPICILLIN]	> 32	> 32	2 (≈ 5.72 µM)	> 32	> 32	> 32	> 32	< 1	2 (≈ 5.72 µM)	> 32	> 32	< 1	< 1	> 32	2 (≈ 5.72 µM)	> 32	> 32	2 (≈ 5.72 µM)	> 32	> 32	MIC (Salmonella typhimurium [28]): > 32 µg/mL; MIC (Salmonella typhimurium [29]): > 32 µg/mL; MIC (Salmonella typhimurium [30]): > 32 µg/mL; MIC (Salmonella typhimurium [31]): 1 µg/mL (≈ 2.86 µM); MIC (Salmonella typhimurium [32]): < 1 µg/mL; MIC (Salmonella typhimurium [33]): > 32 µg/mL; MIC (Salmonella typhimurium [34]): < 1 µg/mL; MIC (Salmonella typhimurium [35]): 1 µg/mL (≈ 2.86 µM); MIC (Salmonella typhimurium [36]): < 1 µg/mL
O=C(N[C@H](CO)[C@H](O)c1ccc([N+](=O)[O-])cc1)C(Cl)Cl [CHLORAMPHENICOL]	32 (≈ 99 µM)	> 32	8 (≈ 24.8 µM)	> 32	> 32	> 32	> 32	< 2	4 (≈ 12.4 µM)	> 32	4 (≈ 12.4 µM)	< 2	8 (≈ 24.8 µM)	> 32	8 (≈ 24.8 µM)	> 32	> 32	8 (≈ 24.8 µM)	4 (≈ 12.4 µM)	> 32	MIC (Salmonella typhimurium [28]): > 32 µg/mL; MIC (Salmonella typhimurium [29]): > 32 µg/mL; MIC (Salmonella typhimurium [37]): 32 µg/mL (≈ 99 µM); MIC (Salmonella typhimurium [30]): 32 µg/mL (≈ 99 µM); MIC (Salmonella typhimurium [31]): 2 µg/mL (≈ 6.19 µM); MIC (Salmonella typhimurium [32]): 8 µg/mL (≈ 24.8 µM); MIC (Salmonella typhimurium [33]): > 32 µg/mL; MIC (Salmonella typhimurium [34]): < 2 µg/mL; MIC (Salmonella typhimurium [35]): 2 µg/mL (≈ 6.19 µM); MIC (Salmonella typhimurium [36]): < 2 µg/mL
